The list is not random: actives were taken first. Their share in the collection is about 2.9%.
Runt-CBFb FRET – blocks binding of human RUNX1 Runt domain to CBFb. Q01196+Q13951. Cerulean-Runt/Venus-CBFb FRET ratio 530/480, 1 h. inhibition, % at 20 µM. actives 0.46% (n = 220,000). AID 1496;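 active = inhibition over about 50% at 20 µM in the single-dose screen, limit read from the data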;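 note: 0% = DMSO wells and 100% = excess unlabeled CBFb competitor control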
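Schedule: protein complex preformed 1 h, compound exposure 1 h, room temperature, dark; test system: Cerulean-labeled Runt domain protein; amount: 100 nM per protein; buffer or medium: Tris 50 mM pH 7.5, KCl, K2SO4, 0.01% BSA; read-out: loss of energy transfer signal; detection: FRET fluorescence; controls: 5 µM unlabeled CBFb as full-inhibition high control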
Hck Nef HTS – human Hck-Nef kinase inhibition | inhibition, % at 20 µM | P08631 | Recombinant Hck-YEEI plus Nef, Z-Lyte FRET kinase assay | actives 0.68% (n = 220,000) | AID 463187;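 active = Hck-Nef kinase inhibition above about 50%, limit read from the data; inactive = inhibition below that limit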;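 note: 0% = DMSO with Hck plus Nef and 100% = Hck alone without Nef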
Target sequence (P08631 whole entry, looked up): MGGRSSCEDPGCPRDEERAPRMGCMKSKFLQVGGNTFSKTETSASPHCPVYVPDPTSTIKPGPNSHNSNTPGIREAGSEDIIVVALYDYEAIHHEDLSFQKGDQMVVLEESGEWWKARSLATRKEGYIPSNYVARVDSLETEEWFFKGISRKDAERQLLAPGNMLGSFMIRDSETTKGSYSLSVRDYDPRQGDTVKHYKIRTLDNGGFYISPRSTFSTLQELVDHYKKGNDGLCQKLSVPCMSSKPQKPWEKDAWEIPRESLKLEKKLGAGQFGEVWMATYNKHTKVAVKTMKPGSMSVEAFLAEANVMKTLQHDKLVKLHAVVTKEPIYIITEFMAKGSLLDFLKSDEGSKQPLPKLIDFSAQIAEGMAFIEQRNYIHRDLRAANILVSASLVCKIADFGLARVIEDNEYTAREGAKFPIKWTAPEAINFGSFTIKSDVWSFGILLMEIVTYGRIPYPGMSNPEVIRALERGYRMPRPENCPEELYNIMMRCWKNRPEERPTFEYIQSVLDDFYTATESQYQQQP
RBBP9 inhibitor – human RBBP9 hydrolase inhibition; inhibition, % at 7.94 µM; recombinant RBBP9, FP-Rh probe fluorescence polarization; actives 0.2% (n = 220,000); O75884;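 active = inhibition above the campaign mean of all tested compounds plus 3 SD, cut at about 14% in these data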;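 note: plate controls were DMSO wells with RBBP9 for no effect and wells lacking RBBP9 protein for full effect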
Target sequence (O75884 whole entry, looked up): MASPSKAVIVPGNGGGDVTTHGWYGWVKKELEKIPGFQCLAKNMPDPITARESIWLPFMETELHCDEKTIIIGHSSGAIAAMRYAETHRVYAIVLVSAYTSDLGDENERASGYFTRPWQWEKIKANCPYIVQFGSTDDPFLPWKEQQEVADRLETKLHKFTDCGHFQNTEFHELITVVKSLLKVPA
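Measured by: FP readout at 525/598 nm; material: recombinant human RBBP9; also added: Serine-hydrolase probe FP-Rh, 375 nM pre-mixing; medium: Tris buffer pH 8.0, NaCl, Pluronic; replication: one well per compound; doses: one concentration, 7.94 µM nominal, 0.794% DMSO; timing: preincubation 30 min plus labeling 45 min at 25 °C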
PfM18AAP inh-1 – PfM18AAP enzyme inhibition; recombinant PfM18AAP, H-Glu-NHMec fluorogenic cleavage; inhibition, % at 7.35 µM; actives 1.2% (n = 290,000); AID 1822;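 active = inhibition above the campaign mean inhibition over all tested compounds plus 3 SD, cut at about 28% in these data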;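 note: 0% = plate median of test compound wells and 100% = 2 mM ZnCl2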
Runt-SMMHC FRET – Runt domain-CBFb-SMMHC interaction inhibition. Cerulean-Runt/Venus-CBFb-SMMHC FRET ratio 530/480, 1 h. actives 0.74% (n = 220,000). Q01196+Q13951. inhibition, % at 20 µM;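 active = mean inhibition across duplicate retests at 20 µM reaching about 50%, limit read from the data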;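 note: 0% = DMSO wells and 100% = wells with excess untagged CBFb-SMMHC; inhibitors lower the FRET ratio by blocking Runt binding to CBFb-SMMHC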
RanGTP-Impb inh – disruptors of Ran-importin-beta complex formation – biochemical, FRET, CFP-Ran, YFP-importin-beta, homogeneous, primary screen; cell-free CFP-Ran/YFP-importin-beta FRET ratio; inhibition, % (concentration not given with the values); actives 1.1% (n = 300,000); AID 2216;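 active = more than half of the replicate wells show a fall in the fluorescence ratio signal beyond about 16%, limit read from the data, passing the limit was not always enough; inconclusive = exactly half of the replicate wells pass the set limit; inactive = fewer than half of replicates pass the limit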;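 note: 0% = DMSO wells and 100% = Ran loaded with GDP instead of GTP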
PfM18AAP inh-2 – PfM18AAP inhibition, confirmation; actives 28% (n = 2,400); recombinant PfM18AAP, H-Glu-NHMec fluorogenic cleavage; inhibition, % at 7.35 µM; AID 2170; shares compounds with PfM18AAP inh-1;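 active = mean inhibition over replicate wells above the hit cutoff set for the earlier primary screen, cut at about 29% in these data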;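 note: 0% = median of test compound wells and 100% = 2 mM ZnCl2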
CTSL1 counter – Cathepsin L (human) inhibition, confirmation. inhibition, % at 5.96 µM. purified cathepsin L1, Z-Leu-Arg-MCA fluorescence. shares compounds with PfM18AAP inh-1. 2,400 tested, under 10 active;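 active = average inhibition across replicates above the hit cutoff set in the earlier primary screen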;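 note: 0% = median of test compound wells and 100% = Z-Phe-Ala-diazomethylketone 1 µM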
* marks the source's active call; other numbers are inactive results; ? = inconclusive; . = no result given.

SMILES | Runt-CBFb FRET | Hck Nef HTS | RBBP9 inhibitor | PfM18AAP inh-1 | Runt-SMMHC FRET | RanGTP-Impb inh | PfM18AAP inh-2 | CTSL1 counter
COc1ccc(C(=O)Nc2ccc3[nH]ncc3c2)cc1OC | . | . | . | 2.4 | . | -0.1 | . | .
CCc1ccc(N(C(=O)C(F)(F)F)C(C(=O)NC2CCCCC2)c2ccncc2)cc1 (stereo unspecified) | -1.7 | 0.5 | -5.8 | 0.5 | -0.2 | -1.6 | . | .
COC(=O)C1C(=O)C2=C(CC1C)NC(C)=C(C(=O)OCCOc1ccccc1)C2c1ccc(C)o1 (stereo unspecified) | 0.5 | 4.0 | -6.2 | 14.1 | -1.1 | -1.2 | . | .
COc1ccc(CN(CC(O)COc2cccc3[nH]cc(C)c23)C(C)(C)C)cc1 (stereo unspecified) | . | . | . | -0.6 | . | -1.3 | . | .
O=C(NNc1nccc(C(F)(F)F)n1)Nc1cccc(Cl)c1 | . | . | . | 45.6* | . | 0.8 | 14.1 | -1.7
COCCN(C(=S)Nc1ccc(OC)c(Cl)c1)C1CCN(C(C)C)CC1 | 27.4 | 34.4 | -3.5 | 36.3* | 39.8 | -1.1 | 3.6 | -6.8
Cc1cc(Cl)nc(Cl)c1C(=O)NCc1ccc(Cl)cc1 | . | . | . | -2.1 | . | -0.7 | . | .
CC(C)C(C(=O)Nc1ncn[nH]1)N1C(=O)c2ccccc2C1=O (stereo unspecified) | 0.4 | 1.4 | 4.8 | 40.5* | -1.4 | 0.4 | 55.9* | 4.5
CCOc1ccc(CNC2CCCCCCC2)cc1OC | . | . | . | 0.3 | . | -0.6 | . | .
Cc1cc(=O)oc2c(CN3CCCC3)c(O)ccc12 | . | . | . | 5.5 | . | 8.7 | . | .
O=C(CSC1=NCCN1)C1COc2ccccc2O1 (stereo unspecified) | 4.0 | -1.0 | 5.2 | 41.8* | -0.7 | 4.8 | -37.2 | 0.0
Cc1cccn2c(=O)c3cc(C(=O)NC4CCCCC4)c(=N)n(Cc4ccc(F)cc4)c3nc12 | . | . | . | -10.0 | . | -1.9 | . | .
COc1cccc(OCC(=O)NNC(=O)c2ccc3ccccc3c2O)c1 | . | . | . | 37.1* | . | 4.4 | -16.7 | -4.6
O=C(NNc1cc(C(F)(F)F)nc2ccccc12)Nc1cccc(Cl)c1 | 2.3 | 4.0 | -7.5 | 26.6 | 1.8 | -2.1 | . | .
O=C(C1CC(=O)N(c2ccc3c(c2)OCCO3)C1)N1CCN(c2ccccc2O)CC1 (stereo unspecified) | . | . | . | 34.5* | . | 2.2 | 5.0 | 1.1
CC(C)[C@H](NC(=O)c1nn(Cc2ccccc2)c(=O)c2ccccc12)C(=O)O | . | . | . | 36.1* | . | 1.3 | -40.9 | 2.3
O=C(/C=C/c1ccccc1[N+](=O)[O-])NC1CCCC1 | 1.0 | 2.3 | -3.7 | 6.2 | -23.4 | -3.5 | . | .
O=C(Nc1ccc(Cl)c(Cl)c1)Nn1cnnc1 | . | . | . | 76.5* | . | 4.2 | 70.8* | -1.2
CC1(C)Cc2c(c(N3CCOCC3)nc3sc(C(N)=O)c(N)c23)CO1 | 29.5 | 25.0 | 0.9 | 43.3* | -5.3 | 6.5 | 11.3 | 3.1
S=c1[nH]c(-c2ccccc2)cn1/N=C/c1ccccc1Br | 9.5 | 15.4 | -4.0 | 32.8* | 7.1 | 3.5 | 23.9 | 3.2
Cc1cc(NC(=O)CSCC(=O)N(c2cccc(Cl)c2)C(C(=O)NC2CCCCC2)c2ccc(O)c(O)c2)no1 (stereo unspecified) | 3.9 | 4.5 | -6.3 | 57.4* | -1.1 | ? | 42.9* | 0.2
O=C(CSc1n[nH]c(-c2ccccc2)n1)c1ccc(O)c(O)c1 | 1.0 | 1.9 | -1.2 | 59.7* | 1.9 | 3.0 | 36.1* | 0.3
COc1cc(/C=N/n2cc(-c3ccccc3)[nH]c2=S)cc(OC)c1O | 21.1 | -70.9 | 13.6 | 62.2* | 49.5 | 1.9 | 48.1* | 1.6
Cc1ccc(CN2C(=O)N/C(=C\c3cccn3-c3cccc(C(=O)O)c3)C2=O)cc1 | 18.1 | 38.5 | -6.3 | 4.5 | 10.2 | 0.8 | . | .
Cc1ccc(S(=O)(=O)Nc2ccccc2-c2ccccc2NS(=O)(=O)c2ccc(C)cc2)cc1 | -6.8 | 1.6 | -6.3 | 6.6 | -4.8 | -3.4 | . | .
SMILES | Runt-CBFb FRET | Hck Nef HTS | RBBP9 inhibitor | PfM18AAP inh-1 | Runt-SMMHC FRET | RanGTP-Impb inh | PfM18AAP inh-2 | CTSL1 counter
CCN(CC)c1ccc(/C=N/NC(=O)c2cccc(S(=O)(=O)Nc3ccccc3OC)c2)cc1 | -136.8 | 14.0 | -9.8 | 2.3 | 46.7 | 4.7 | . | .
CC(=O)N1CCc2c(sc(NC(=O)C3CC3)c2-c2nc3ccccc3s2)C1 | 5.9 | 2.8 | -7.4 | 34.0* | -16.1 | 24.0* | -29.1 | -2.0
COc1cc(C(C)=O)ccc1Oc1ncccn1 | . | . | . | 3.6 | . | 0.7 | . | .
CCOC(=O)c1sc(N2C(=O)C(O)=C(C(=O)c3ccco3)C2c2ccco2)nc1C (stereo unspecified) | . | . | . | 32.0* | . | 1.2 | -43.4 | -1.7
COc1ccc(CC(=O)Nc2sc3c(c2C(N)=O)CCCC3)cc1 | . | . | . | 0.3 | . | 3.5 | . | .
COc1ccc(C(=O)NCc2cc(C)nc3ccccc23)cc1 | 0.4 | 17.5 | -1.1 | -1.5 | -3.8 | 3.3 | . | .
Cc1c(CC(=O)N2CCN(C(=O)C3COc4ccccc4O3)CC2)c(=O)oc2cc(O)cc(O)c12 (stereo unspecified) | . | . | . | 13.1 | . | 5.3 | . | .
Cc1cc(C)c2c(=O)n(CC(=O)NCCCN3CCN(c4ccccc4F)CC3)sc2n1 | 23.3 | -19.5 | 1.8 | 46.5* | 29.6 | 6.1 | -9.1 | 0.2
COc1cc(/C=N/NC(=O)Cc2csc(N3CCOCC3)n2)cc(OC)c1O | 19.8 | 34.9 | -7.0 | 31.7* | 33.4 | 6.5 | -36.7 | 0.0
CCCN(CCC)S(=O)(=O)c1ccc(C)cc1 | . | . | . | -2.7 | . | -1.8 | . | .
O=C(NNc1ccc([N+](=O)[O-])cc1)c1ccccc1Cl | -1.3 | 26.7 | -5.6 | 50.4* | -0.6 | -1.3 | 20.6 | 0.1
Cc1ccc(-c2nnn(CC(=O)N(CC(=O)NC3CCCC3)c3cnc4ccccc4c3)n2)o1 | -0.5 | -2.7 | -1.2 | 43.8* | 5.2 | 2.1 | -36.4 | 4.0
COc1ccc2c(c1)c1ccccc1n2C | -0.9 | 6.0 | 3.5 | 3.3 | 1.0 | -2.7 | . | .
CN(C)S(=O)(=O)c1cccc(C(=O)Nc2cc3c(cc2C(=O)O)OCCCO3)c1 | . | . | . | 1.5 | . | 1.0 | . | .
CC(C)/C=C(/C(=O)c1ccc(Cl)cc1Cl)n1cncn1 | . | . | . | 49.3* | . | ? | 4.8 | 0.5
N#CC/C(N)=N/Nc1nc2ccccc2nc1Cc1ccccc1 | . | . | . | 36.4* | . | -2.9 | 8.6 | -4.5
COc1cc(/C=C2/C(=O)ON=C2C)cc(Cl)c1O | . | . | . | 32.3* | . | -3.7 | 11.1 | 0.1
CC(C)CNC1=CC(=O)CC(c2ccco2)C1 (stereo unspecified) | 11.3 | 3.5 | -1.0 | 40.3* | -4.2 | -2.2 | -15.5 | -5.1
O=c1[nH]sc2ccccc12 | 25.2 | -5.2 | -4.8 | 49.7* | 18.6 | 4.1 | 30.0* | 2.3
Cc1cc(SCNC(=O)c2ccccc2)nc(C(C)C)n1 | 43.1 | 25.2 | -6.5 | -3.2 | 15.8 | ? | . | .

Screening results as filed in PubChem.
